What was measured:
[1] = target: 3',5'-cyclic-nucleotide phosphodiesterase (Bos taurus, UniProt A0A3Q1M1E8); assay: Inhibition of Phosphodiesterase 3 from bovine heart
Method in brief: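 Enzymes purified from bovine heart (PDE3) or canine kidney (PDE4); 1 μM [3H]cAMP substrate, 50 mM Tris-HCl pH 7.5, 2 mM MgCl2, 0.1 mg/mL BSA, 30 min at 30 °C. IC50 taken from % inhibition vs log molar concentration; duplicates, mean reported.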

[2] = target: Phosphodiesterase 1 (Bos taurus, UniProt Q01061+P14100); assay: Inhibition of phosphodiesterases PDE1 from bovine aorta; type: protein assay
Method in brief: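 Bovine aorta enzyme; 50 mM Tris-HCl pH 7.5, 2 mM MgCl2, 0.1 mg/mL BSA, 1 mM CaCl2, 0.1 μM calmodulin, 1 μM [3H]cGMP substrate; 30 min at 30 °C. IC50 read from % inhibition vs log molar concentration curve; duplicates, mean reported.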

[3] = target: cGMP-specific 3',5'-cyclic phosphodiesterase (Bos taurus, UniProt Q28156); assay: Inhibition of phosphodiesterase 5 from bovine lung
Method in brief: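 Purified bovine lung enzyme in 50 mM Tris-HCl (pH 7.5), 2 mM MgCl2, 0.1 mg/mL BSA with 1 μM [3H]cGMP as substrate, incubated 30 min at 30 °C. IC50 derived from percent inhibition plotted against log molar concentration; run in duplicate, mean of two reported.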

[4] = system: Rattus norvegicus; assay: Antihypertensive activity in spontaneously hypertensive rats at 10 mg/kg administered orally; type: functional; settings: route oral
Method in brief: (§1)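 Spontaneously hypertensive rats dosed orally with aqueous solution or suspension in 0.4% methylcellulose vehicle. Value is peak change in mean arterial pressure relative to a vehicle-treated control group.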

[5] = system: Rattus norvegicus; assay: Antihypertensive activity in spontaneously hypertensive rats at 25 mg/kg administered orally; type: functional; settings: route oral; method in brief: as §1
[6] = target: T1, cGMP-dependent 3',5'-cyclic phosphodiesterase (Bos taurus, UniProt P14099); assay: Inhibition of Phosphodiesterase 2 from bovine adrenal cortex
T1 sequence (P14099 whole entry): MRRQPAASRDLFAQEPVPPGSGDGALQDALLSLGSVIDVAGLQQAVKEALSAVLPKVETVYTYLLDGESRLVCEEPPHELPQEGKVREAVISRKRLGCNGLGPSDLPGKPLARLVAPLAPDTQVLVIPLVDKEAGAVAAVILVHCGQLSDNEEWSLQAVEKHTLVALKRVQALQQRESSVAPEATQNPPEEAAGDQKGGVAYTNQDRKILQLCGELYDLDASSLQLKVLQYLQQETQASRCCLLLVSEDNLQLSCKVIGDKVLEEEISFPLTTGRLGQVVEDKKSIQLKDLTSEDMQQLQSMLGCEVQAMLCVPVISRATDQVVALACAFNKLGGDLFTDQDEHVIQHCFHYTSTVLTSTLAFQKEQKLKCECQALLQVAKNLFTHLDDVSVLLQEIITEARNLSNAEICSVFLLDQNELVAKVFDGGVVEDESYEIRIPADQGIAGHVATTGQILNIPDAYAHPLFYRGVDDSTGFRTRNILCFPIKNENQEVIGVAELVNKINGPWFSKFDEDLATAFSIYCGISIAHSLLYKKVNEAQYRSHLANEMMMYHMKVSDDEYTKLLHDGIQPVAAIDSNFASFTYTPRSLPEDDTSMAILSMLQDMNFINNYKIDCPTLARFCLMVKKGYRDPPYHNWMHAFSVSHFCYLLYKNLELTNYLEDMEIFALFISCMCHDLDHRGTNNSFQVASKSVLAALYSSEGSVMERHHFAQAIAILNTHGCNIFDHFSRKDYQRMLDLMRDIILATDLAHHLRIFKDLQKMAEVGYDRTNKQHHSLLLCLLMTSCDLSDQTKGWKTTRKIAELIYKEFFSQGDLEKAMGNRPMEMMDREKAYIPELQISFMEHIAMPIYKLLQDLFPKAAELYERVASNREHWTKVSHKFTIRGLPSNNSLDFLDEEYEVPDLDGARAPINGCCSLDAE
Method in brief: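 Recombinant bovine adrenal cortex enzyme; [3H]cAMP substrate in 50 mM Tris-HCl pH 7.5, 2 mM MgCl2, 0.1 mg/mL BSA, mixture also holding 5 μM cGMP; 30 min, 30 °C. IC50 from inhibition vs log molar concentration curve; duplicate determinations averaged.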

[7] = target: Phosphodiesterase 4 (Canis familiaris); assay: Inhibition of phosphodiesterase PDE4 from canine kidney

3',5'-cyclic-nucleotide phosphodiesterase, sequence (A0A3Q1M1E8 1-1126): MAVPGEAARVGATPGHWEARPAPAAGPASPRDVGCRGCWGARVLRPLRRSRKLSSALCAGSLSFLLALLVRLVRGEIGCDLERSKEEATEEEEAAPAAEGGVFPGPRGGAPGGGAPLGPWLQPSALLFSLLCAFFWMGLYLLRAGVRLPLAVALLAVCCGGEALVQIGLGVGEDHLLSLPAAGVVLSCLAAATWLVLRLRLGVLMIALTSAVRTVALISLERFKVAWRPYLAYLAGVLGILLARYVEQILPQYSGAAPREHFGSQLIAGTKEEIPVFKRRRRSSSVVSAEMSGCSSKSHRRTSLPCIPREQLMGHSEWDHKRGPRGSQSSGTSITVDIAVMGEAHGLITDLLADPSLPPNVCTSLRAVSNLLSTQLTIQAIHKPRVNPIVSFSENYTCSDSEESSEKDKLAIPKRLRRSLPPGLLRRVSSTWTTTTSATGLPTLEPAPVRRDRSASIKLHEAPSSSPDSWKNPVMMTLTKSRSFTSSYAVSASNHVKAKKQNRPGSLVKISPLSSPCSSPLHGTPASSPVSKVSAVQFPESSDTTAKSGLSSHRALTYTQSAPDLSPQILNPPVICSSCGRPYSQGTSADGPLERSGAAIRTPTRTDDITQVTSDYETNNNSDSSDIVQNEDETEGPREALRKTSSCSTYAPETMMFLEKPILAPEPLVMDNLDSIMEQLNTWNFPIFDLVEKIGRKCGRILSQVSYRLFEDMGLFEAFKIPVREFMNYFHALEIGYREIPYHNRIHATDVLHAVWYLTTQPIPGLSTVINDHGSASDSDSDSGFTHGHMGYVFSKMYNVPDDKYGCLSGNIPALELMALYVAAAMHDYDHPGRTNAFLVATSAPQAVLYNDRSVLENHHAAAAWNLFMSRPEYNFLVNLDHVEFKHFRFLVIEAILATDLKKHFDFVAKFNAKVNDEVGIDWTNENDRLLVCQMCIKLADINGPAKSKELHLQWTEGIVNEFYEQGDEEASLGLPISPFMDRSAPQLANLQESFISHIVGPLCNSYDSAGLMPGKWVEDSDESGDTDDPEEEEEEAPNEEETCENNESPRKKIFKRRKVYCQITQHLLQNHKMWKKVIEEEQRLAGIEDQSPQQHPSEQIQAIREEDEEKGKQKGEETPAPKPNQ

Row | SMILES | IC50 [1] [nM] | IC50 [2] [nM] | IC50 [3] [nM] | Delta mmHg [4] | Delta mmHg ([4]; 10 mg/kg) | Delta mmHg [5] | IC50 [6] [nM] | IC50 [7] [nM]
1 | CC(C)[C@@H]1CN2C(=N1)N(C)C(=O)c1c2nn(C)c1Cc1ccccc1 | 90000 | 20 | 100 |  |  |  |  | 
2 | CN1C(=O)c2c(nn(Cc3ccccc3)c2-c2ccccc2)N2C1=N[C@@H]1CCC[C@@H]12 | 55000 | 540 | 2100 | 1 |  |  |  | 
3 | CN1C(=O)c2c(nn(C)c2Cc2ccccc2)N2C1=N[C@@H]1CCC[C@@H]12 (racemic) | 85000 | 160 | 140 |  | -18 |  |  | 
4 | Cc1n[nH]c2c1C(=O)N(C)C1=N[C@@H]3CCC[C@@H]3N12 | > 100000 | 18000 | 2900 | -7 |  |  |  | 
5 | Cc1nc2c(n1Cc1ccccc1)C(=O)N(C)C1=N[C@@H]3CCC[C@@H]3N12 |  |  |  | -28 |  |  |  | 
6 | CN1C(=O)c2cnn(Cc3ccccc3)c2N2C1=N[C@@H]1CCC[C@@H]12 (racemic) | 55000 | 29000 | 3100 |  |  | -14 |  | 
7 | CN1C(=O)c2c(nn(C)c2Cc2ccccc2)N2C1=N[C@@H]1CCC[C@@H]12 | 80000 | 55 | 100 |  | -26 |  |  | 
8 | CN1C(=O)c2c(Cc3ccccc3)nn(C)c2N2C1=N[C@@H]1CCC[C@@H]12 (racemic) | 29000 | 850 | 400 |  |  |  |  | 
9 | CN1C(=O)c2c(nn(C)c2Cc2ccccc2)N2CC3(CCCC3)N=C12 | 55000 | 60 | 75 | -33 |  |  | 11000 | 230
10 | CN1C(=O)c2c(Cc3ccccc3)n[nH]c2N2C1=N[C@@H]1CCC[C@@H]12 (racemic) | > 100000 | 1100 | 190 |  |  | -16 |  | 
11 | CN1C(=O)c2c(nn(C)c2Cc2ccccc2)N2CC(C)(C)N=C12 | 42000 | 18 | 140 |  |  |  |  | 
12 | Cc1nn(Cc2ccccc2)c2c1C(=O)N(C)C1=N[C@@H]3CCC[C@@H]3N12 | 50000 | 2000 | 1000 | -3 |  |  |  | 
